From ChEMBL document CHEMBL1156237, “Antiviral activity of benzimidazole derivatives. II. Antiviral activity of 2-phenylbenzimidazole derivatives” (Bioorg Med Chem, 2010)
The source made the active and inactive calls. How the calls were made is not given here.

Key:
[1] = Cytotoxicity against african green monkey Vero cells; assay type: cell-based; details: chlorocebus sabaeus
In short: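 Vero 76 monolayers exposed to serial compound dilutions, run in parallel on the same 24-well plates as the plaque-reduction assays. CC50 is the concentration reducing viability of mock-infected cells by 50%.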

[2] = Cytotoxicity against MDBK cells after 48 to 96 hrs by MTT assay; assay type: cell-based, Bos taurus; details: cattle, MDBK cells
In short: (§1)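 Cell seeding: MDBK at 6 × 10^5 cells/mL in MEM-E with 10% horse serum and 1 mM Na pyruvate; BHK at 1 × 10^6 cells/mL in MEM-E with 10% FBS. Serial compound dilutions, 37 °C, 5% CO2. Viability of mock-infected cells by MTT after 48–96 h; CC50 is the concentration reducing viability by 50%.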

Coxsackievirus B2 = experiment: Antiviral activity against Human coxsackievirus B2 Ohio-1 infected in african green monkey Vero cells after 3 days by plaque reduction assay; assay type: functional, organism-based, Coxsackievirus B2 (strain Ohio-1); details: Enterovirus B, Vero, 72 h
In short: (§2)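 Plaque reduction assay. Vero 76 cells at 2 × 10^5/well, grown overnight to confluence in D-MEM with 10% FBS. Infected 2 h with 50–100 PFU/well, unadsorbed virus removed. Overlay of D-MEM with 1% inactivated FBS and 0.75% methylcellulose, with or without serial compound dilutions. Incubated at 37 °C for 3 days (HSV-1 KOS, CVB-2 Ohio-1) or 5 days (RSV A2). Fixed and stained with crystal violet in 50% ethanol; plaques counted; EC50 by linear regression.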

[3] = tested on: Vesicular stomatitis virus; experiment: Antiviral activity against VSV Indiana lab infected in african green monkey Vero cells after 2 days by plaque reduction assay; assay type: functional, organism-based
[4] = tested on: Bovine viral diarrhea virus 1; experiment: Antiviral activity against Bovine viral diarrhea virus NADL infected in MDBK cells assessed as protection from virus-induced cytopathogenicity after 3 to 4 days by MTT method; assay type: functional, organism-based, Bovine viral diarrhea virus 1-NADL; details: Bovine viral diarrhea virus isolates and strains, MDBK
In short: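 Cytopathogenicity protection assay. MDBK cells at 3 × 10^4/well, grown overnight to confluence. Infected with BVDV NADL at m.o.i. 0.01 in MEM-E with 0.5% inactivated FBS, 1 mM Na pyruvate and 1% kanamycin. Serial compound dilutions added after 1 h. After 3–4 days at 37 °C, viability read by MTT; EC50 is the concentration giving 50% protection.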

[5] = Cytotoxicity against human MT4 cells after 96 hrs by MTT assay; assay type: cell-based; details: MT4 cells
In short: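 Exponentially growing MT-4 cells at 1 × 10^5 cells/mL in RPMI-1640 with 10% FCS, exposed to serial compound dilutions at 37 °C, 5% CO2. Viability by MTT after 96 h; CC50 is the concentration reducing viability of mock-infected cells by 50%.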

Yellow fever virus = experiment: Antiviral activity against Yellow fever virus 17D infected in BHK cells assessed as protection from virus-induced cytopathogenicity after 3 to 4 days by MTT method; assay type: functional, organism-based
Vaccinia virus = experiment: Antiviral activity against Vaccinia virus Elstree-Lister infected in african green monkey Vero cells after 3 days by plaque reduction assay; assay type: functional, organism-based; details: Orthopoxvirus vaccinia, 72 h
[6] = tested on: Respiratory syncytial virus; experiment: Antiviral activity against RSV A2 infected in african green monkey Vero cells after 5 days by plaque reduction assay; assay type: functional, organism-based; details: human respiratory syncytial virus, A2, Vero, 120 h; in short: as §2
[7] = Cytotoxicity against BHK cells after 48 to 96 hrs by MTT assay; assay type: cell-based, Mesocricetus auratus; details: hamster; in short: as §1
Human alphaherpesvirus 1 = experiment: Antiviral activity against HSV1 KOS infected in african green monkey Vero cells after 3 days by plaque reduction assay; assay type: functional, organism-based; details: Human alphaherpesvirus 1, KOS, 72 h; in short: as §2
Poliovirus 1 = experiment: Antiviral activity against Polio virus type1 Sabin strain Chat infected in african green monkey Vero cells after 2 days by plaque reduction assay; assay type: functional, organism-based, Human poliovirus 1 strain Sabin; details: Enterovirus C, 48 h
[8] = tested on: Human immunodeficiency virus 1; experiment: Antiviral activity against HIV1 3B infected in human MT4 cells assessed as protection from virus-induced cytopathogenicity after 4 days by MTT method; assay type: functional, organism-based
In short: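 MT-4 cells, 1 × 10^4/well in RPMI with or without serial compound dilutions, infected with HIV-1 IIIB, 100 CCID50 (m.o.i. 0.01). Protection from virus-induced cytopathogenicity read by MTT.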

SMILES	CC50 [1]	CC50 [2]	EC50 (Coxsackievirus B2)	Activity [3]	EC50 [4]	CC50 at 96 h [5]	EC50 (Yellow fever virus)	EC50 (Vaccinia virus)	EC50 [6]	CC50 [7]	EC50 (Human alphaherpesvirus 1)	EC50 (Poliovirus 1)	Activity [8]
COc1ccc(-c2nc3cc(C(C)=O)ccc3[nH]2)c(OC)c1	> 100 µM	> 100 µM	> 100 µM	inactive	42 µM	> 100 µM	> 100 µM	> 100 µM	> 100 µM	> 100 µM	> 100 µM	> 100 µM	inactive
COc1ccc(-c2nc3cc(Cl)c(Cl)cc3[nH]2)c([N+](=O)[O-])c1	80 µM	28 µM	> 80 µM	inactive	> 28 µM	2 µM	> 80 µM	> 80 µM	> 80 µM	80 µM	> 80 µM	> 80 µM	inactive
COc1ccc(-c2nc3cc(Cl)c(Cl)cc3[nH]2)c(N)c1	75 µM	6.5 µM	> 75 µM	inactive	> 6.5 µM	3 µM	> 100 µM	> 75 µM	> 75 µM	> 100 µM	> 75 µM	> 75 µM	inactive
Oc1ccc(-c2nc3cc(Cl)c(Cl)cc3[nH]2)cc1	18 µM	11 µM	> 18 µM	inactive	> 11 µM	12 µM	> 29 µM	> 18 µM	7 µM	29 µM	> 18 µM	> 18 µM	inactive
Fc1cccc(F)c1-c1nc2cc(Cl)c(Cl)cc2[nH]1	> 100 µM	43 µM	30 µM	inactive	> 43 µM	17 µM	> 100 µM	> 100 µM	> 100 µM	> 100 µM	> 100 µM	> 100 µM	inactive
O=[N+]([O-])c1ccc(-c2nc3cc(C(F)(F)F)ccc3[nH]2)cc1	45 µM	6 µM	12 µM	inactive	> 6 µM	6 µM	> 18 µM	4 µM	> 45 µM	18 µM	> 45 µM	> 45 µM	inactive
COc1ccc(-c2nc3cc(C(F)(F)F)ccc3[nH]2)c(OC)c1	> 100 µM	> 100 µM	32 µM	inactive	> 100 µM	> 100 µM	> 100 µM	> 100 µM	> 100 µM	> 100 µM	> 100 µM	> 100 µM	inactive
COc1ccc(-c2nc3cc(C(F)(F)F)ccc3[nH]2)c([N+](=O)[O-])c1	20 µM	55 µM	> 20 µM	inactive	> 55 µM	85 µM	> 100 µM	> 20 µM	> 20 µM	100 µM	> 20 µM	> 20 µM	inactive
O=[N+]([O-])c1ccc(-c2nc3cc(C(F)(F)F)ccc3[nH]2)c([N+](=O)[O-])c1	25 µM	16 µM	9 µM	inactive	> 16 µM	9 µM	> 8 µM	> 25 µM	> 25 µM	8 µM	> 25 µM	> 25 µM	inactive
O=[N+]([O-])c1ccc(-c2nc3cc(C(F)(F)F)ccc3n2C2CCCCC2)cc1	> 100 µM	68 µM	45 µM	inactive	60 µM	49 µM	> 100 µM	87 µM	> 100 µM	> 100 µM	> 100 µM	> 100 µM	inactive
Fc1ccc(-c2nc3cc(C(F)(F)F)ccc3[nH]2)cc1	60 µM	19 µM	13 µM	inactive	> 19 µM	22 µM	> 25 µM	8 µM	> 60 µM	25 µM	> 60 µM	> 60 µM	inactive
COc1ccc(-c2nc3cc([N+](=O)[O-])ccc3[nH]2)c(OC)c1OC	> 100 µM	> 100 µM	> 100 µM	inactive	> 100 µM	> 100 µM	> 100 µM	> 100 µM	> 100 µM	> 100 µM	> 100 µM	> 100 µM	inactive
Cn1c(-c2ccc([N+](=O)[O-])cc2)nc2cc(C(F)(F)F)ccc21	> 100 µM	> 100 µM	> 100 µM	inactive	> 100 µM	≥ 100 µM	> 100 µM	> 100 µM	> 100 µM	> 100 µM	> 100 µM	> 100 µM	inactive
Fc1cccc(F)c1-c1nc2cc(C(F)(F)F)ccc2[nH]1	25 µM	≥ 100 µM	> 25 µM	inactive	> 100 µM	100 µM	> 100 µM	> 25 µM	> 25 µM	≥ 100 µM	> 25 µM	> 25 µM	inactive
COc1ccc(-c2nc3cc(C(F)(F)F)ccc3[nH]2)c(OC)c1OC	70 µM	> 100 µM	16 µM	inactive	> 100 µM	93 µM	> 32 µM	> 70 µM	> 70 µM	32 µM	> 70 µM	42 µM	inactive
COc1ccc(-c2nc3cc(Cl)c(Cl)cc3[nH]2)cc1	30 µM	2.5 µM	10 µM	inactive	> 2.5 µM	1 µM	> 18 µM	> 30 µM	> 30 µM	18 µM	20 µM	> 30 µM	inactive
O=[N+]([O-])c1ccc(-c2nc3ccccc3[nH]2)c([N+](=O)[O-])c1	> 100 µM	20 µM	40 µM	inactive	> 20 µM	7 µM	> 100 µM	> 100 µM	> 100 µM	> 100 µM	25 µM	> 100 µM	inactive
COc1ccc(-c2nc3cc(C(C)=O)ccc3[nH]2)c(OC)c1OC	> 100 µM	> 100 µM	> 100 µM	inactive	> 100 µM	> 100 µM	> 100 µM	> 100 µM	> 100 µM	> 100 µM	40 µM	> 100 µM	inactive
O=[N+]([O-])c1ccccc1-c1nc2ccccc2[nH]1	> 100 µM	> 100 µM	> 100 µM	inactive	> 100 µM	60 µM	> 100 µM	> 100 µM	40 µM	> 100 µM	> 100 µM	> 100 µM	inactive
